Reference: ChEMBL document CHEMBL4513216, “Probing the Open Global Health Chemical Diversity Library for Multistage-Active Starting Points for Next-Generation Antimalarials” (ACS Infect Dis, 2020)

Experiment: Toxicity liver stage against HepG2, at 10uM
Format: cell-based
Set-up: test concentration 10 uM, cell line HepG2-A16-CD81EGFP
Details: human, HepG2-A16-CD81EGFP cells; read-out: INHIBITION
How it was run: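 Uninfected HepG2-A16-CD81EGFP cells, 3 × 10^3 per well, 1536-well, plated on prespotted compound at 10 μM final, parasite-free screening media added to match infected plates; puromycin 10 μM positive, DMSO 0.5% negative; run in parallel with 48 h PbLuc assay at 37 °C, 5% CO2; viability by CellTiter-Glo luminescence, normalized to controls.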

CCOc1ccc(NC(=O)N(CCN(C)C)C(C)c2ccncc2)cc1 (stereo unspecified)
cytotoxicity at 10 µM: 5.42%

COc1ccnc(NCc2ccccc2Cn2cccn2)n1
cytotoxicity at 10 µM: -0.81%

CC(=O)N1CCC(N2CCOC[C@H]2c2nc(-c3ccc(Cl)s3)c[nH]2)CC1
cytotoxicity at 10 µM: 2.29%

CS(=O)(=O)NC[C@H]1Cn2c(-c3ccc4c(c3)OCCO4)cnc2CO1
cytotoxicity at 10 µM: -11.1%

COCCNC(=O)c1cnc(N(C)C)nc1C
cytotoxicity at 10 µM: -5.33%

COCC1CN(Cc2ccc(OC)cc2)S(=O)(=O)c2cnccc2O1 (stereo unspecified)
cytotoxicity at 10 µM: -1.78%

COc1ccc(C(=O)N2CC(=O)N(C3CCC3)CC(O)C2)c(OC)c1 (stereo unspecified)
cytotoxicity at 10 µM: -0.373%

CCS(=O)(=O)N1CC(=O)N(Cc2ccccc2OC)CC(O)C1 (stereo unspecified)
cytotoxicity at 10 µM: -95.5%

COC1CN(C(=O)Cc2cccs2)CCC(=O)N(C)c2ccccc21 (stereo unspecified)
cytotoxicity at 10 µM: -11.6%

CC(C)CNC(=O)c1cn(-c2ccccn2)c(=O)c2ccccc12
cytotoxicity at 10 µM: 0.318%

CCc1cc(=O)[nH]c2nnc(SCC(=O)N3CCC(C)CC3)n12
cytotoxicity at 10 µM: -5.43%

CCCS(=O)(=O)N1CCN(CC(F)(F)F)CC1
cytotoxicity at 10 µM: -3.29%

Cc1nc(C)c(CC(=O)NCc2ccc(F)cc2F)s1
cytotoxicity at 10 µM: -91.9%

O=C(CN1C(=O)CCC1=O)NCc1cc(C2CC2)n(C2CCCC2)n1
cytotoxicity at 10 µM: 1.74%

O=C(NCc1cccs1)C1CCCN(c2cc(-n3cncn3)ncn2)C1 (stereo unspecified)
cytotoxicity at 10 µM: 0.827%

Cn1c(C(=O)N2CCOCC2)nc2c1CCN(c1ncccn1)C2
cytotoxicity at 10 µM: 1.7%

Cn1cc(CN2CCN3C[C@H](Oc4cccnc4)C[C@H]3C2)cn1
cytotoxicity at 10 µM: 3.07%

Cc1ccc(CN2C[C@@H]3COC[C@]3(COc3ccc(C#N)cn3)C2)o1
cytotoxicity at 10 µM: 0.777%

CCS(=O)(=O)N1CCC2(CC1)CN(c1cncnc1)C(=O)CO2
cytotoxicity at 10 µM: 6.91%

Cc1nc(N2CCCC2)nc2c1CCN(C(=O)N(C)C)CC2
cytotoxicity at 10 µM: 7.05%

Cc1ccc(-n2nnc(C(=O)O)c2C)c(C)c1
cytotoxicity at 10 µM: -0.185%

CC(C)CNC(=O)c1c(-n2cnnn2)sc2c1CCC2
cytotoxicity at 10 µM: -4.56%

O=C(NCCCn1ccnc1)C1CCC(=O)N1Cc1cccs1 (stereo unspecified)
cytotoxicity at 10 µM: -4.94%

CCS(=O)(=O)Nc1ccn(Cc2ccc(F)cc2Cl)n1
cytotoxicity at 10 µM: 3.18%

Cn1ccc(C(=O)N2CCCC2c2cc(CO)[nH]n2)n1 (stereo unspecified)
cytotoxicity at 10 µM: 4.95%

CN(Cc1ccc(F)cc1)[C@@H]1CN(S(C)(=O)=O)C[C@H]1O
cytotoxicity at 10 µM: -3.22%

COCC(=O)NCCc1nc(N(C)C)ncc1-c1ccncc1
cytotoxicity at 10 µM: -3.46%

O=C1NCc2ccccc2CC12CCCN(Cc1ccsc1)C2 (stereo unspecified)
cytotoxicity at 10 µM: 11%

CN(C(=O)NC1CC1)C1CCN(c2ccc(Cl)cc2)CC1
cytotoxicity at 10 µM: -8.39%

Cc1cc(C)n(CC(C)NC(=O)C2(c3ccc(F)cc3)CC2)n1 (stereo unspecified)
cytotoxicity at 10 µM: 11.5%

Cc1ccc(NCc2ccc(C#N)cc2)cc1-n1cnnn1
cytotoxicity at 10 µM: -0.657%

Cc1ccc(C(=O)NS(=O)(=O)c2ccc3c(c2)OCCCO3)o1
cytotoxicity at 10 µM: 2.91%

CCN(CCCc1ccccc1C)S(C)(=O)=O
cytotoxicity at 10 µM: 2.86%

COc1ccc(NC(=O)N2CCC(c3noc(C)n3)CC2)cc1C
cytotoxicity at 10 µM: 17.2%

Cc1cc(C)c2cc(C(=O)N3CCNC(=O)C3)[nH]c2c1
cytotoxicity at 10 µM: -13.1%

COc1ccc(CN(C)Cc2c(C)noc2C)c(Cl)c1OC
cytotoxicity at 10 µM: -1.22%

CCc1nc2n(n1)CC(NCc1cn(C)nc1-c1cccnc1)CC2 (stereo unspecified)
cytotoxicity at 10 µM: -5.95%

O=C(CC1CCCC1)NCCNCc1cccc2c1OCCO2
cytotoxicity at 10 µM: -0.912%

O=C(NCc1nncn1C1CC1)C1(c2ccc(F)cc2)CCCC1
cytotoxicity at 10 µM: -1.89%

Cc1noc(C)c1CCC(=O)NC(C)c1nnc2n1CCCCC2 (stereo unspecified)
cytotoxicity at 10 µM: -1.18%

Cc1cc(CN2CCN(C(=O)CCc3ccco3)CC2)on1
cytotoxicity at 10 µM: -2.6%

CC(C)OCCC(=O)NCCC(=O)N1CCN(c2ccccn2)CC1
cytotoxicity at 10 µM: 2.56%

CC(C)c1nn(C)c(N2CCOCC2)c1CNCc1cscn1
cytotoxicity at 10 µM: -3.83%

O=C(CO)N1CCN(C(=O)c2coc3ccccc23)CC1
cytotoxicity at 10 µM: 3.16%

CC(C)Nc1ncccc1C(=O)NCc1ncc[nH]1
cytotoxicity at 10 µM: -7.9%

COc1ccc(F)c(NCC(C)(C)S(C)(=O)=O)c1
cytotoxicity at 10 µM: -3.18%

c1cnn(-c2ccc(CCNC3CCN(C4CC4)C3)cc2)c1 (stereo unspecified)
cytotoxicity at 10 µM: 2.84%

O=C1C(NCc2ccccc2O)CCN1Cc1ccccc1 (stereo unspecified)
cytotoxicity at 10 µM: -9.11%

CNS(=O)(=O)CC(=O)NC(C)Cc1ccc(-c2ccccc2)cc1 (stereo unspecified)
cytotoxicity at 10 µM: 7.69%

CN(C)C(=O)N1CCN(C(=O)c2ccc(Cl)c(Cl)c2)C(C)(C)C1
cytotoxicity at 10 µM: -4.71%

O=C1CN(CCS(=O)(=O)c2ccc(Cl)cc2)CCN1
cytotoxicity at 10 µM: -9.2%

CN(C(=O)c1ccc(OCC(F)F)nc1)c1ccc2c(c1)CCO2
cytotoxicity at 10 µM: 13.6%

CC(C#N)CSc1ccccc1NCC(=O)NCc1ccccc1 (stereo unspecified)
cytotoxicity at 10 µM: -7.89%

O=C(C1CC1)N1CCC2(CC1)OCCO2
cytotoxicity at 10 µM: 1.75%

O=C1NCCO[C@H]2CN(C(=O)Cc3cccs3)CC[C@@H]12
cytotoxicity at 10 µM: -98.8%

COCCNC(=O)c1nc(-c2cn(C)cn2)n2ccccc12
cytotoxicity at 10 µM: -104%

FC(F)(F)c1ccnc(N2CCC(c3nccn3CC3CC3)CC2)n1
cytotoxicity at 10 µM: 3.03%

CN(C)CCNCC1(O)CCCN(Cc2cccc(F)c2F)C1=O (stereo unspecified)
cytotoxicity at 10 µM: -8.71%

CC(C)(O)CCc1cccc(C(=O)N2Cc3cnn(CCO)c3C2)c1
cytotoxicity at 10 µM: 4.62%

CC(C)N1CCC(CC(=O)NCc2cc(O)ncn2)CC1
cytotoxicity at 10 µM: 7.81%

COCc1ccc(C(=O)N2CCCN(Cc3ccc(F)cc3)CC2)s1
cytotoxicity at 10 µM: -1.78%

CC(=O)N1CCCn2nc(CNC(=O)N3CCCCC3)cc2C1
cytotoxicity at 10 µM: -3.91%

CN1CCC(c2n[nH]c(=O)n2-c2cccc(Cl)c2)CC1
cytotoxicity at 10 µM: 33.9%

CC1=CCN(S(=O)(=O)c2cccc(C(=O)N3CCCN(C)CC3)c2)CC1
cytotoxicity at 10 µM: -2.36%

CC1=NC2(CCN(CC(C)c3ccccc3)CC2)C(=O)N1 (stereo unspecified)
cytotoxicity at 10 µM: 5.33%

COCCC(=O)N1CCC2(CC1)CC(c1ccccc1)CN(C1CC1)C2 (stereo unspecified)
cytotoxicity at 10 µM: -0.173%

CCC(CO)N(Cc1cccs1)C(=O)CNS(=O)(=O)c1cccs1 (stereo unspecified)
cytotoxicity at 10 µM: 4.98%

COCC1CCN(C(=O)c2cn(Cc3ccccc3F)nn2)CC1
cytotoxicity at 10 µM: 1.89%

NC(=O)C1CN(c2ncnc3c2Cc2ccccc2OC3)CCO1 (stereo unspecified)
cytotoxicity at 10 µM: 0.0255%

Fc1ccccc1C1(CNC2CCOC3(CCOCC3)C2)CCCC1 (stereo unspecified)
cytotoxicity at 10 µM: -1.53%

CCN1CCC2(CC1)c1nc[nH]c1CCN2S(C)(=O)=O
cytotoxicity at 10 µM: 6.33%

O=C(CC1COCCN1)NCCc1nc(Cc2ccccc2)no1 (stereo unspecified)
cytotoxicity at 10 µM: -2.81%

CC(C)[C@@H]1CN(Cc2cnc(C3CCCCC3)nc2)C[C@H]1N(C)C
cytotoxicity at 10 µM: -3.18%

CC(CN1CCCC1)C(=O)NCC1CCN(c2cnn(C)c(=O)c2)CC1 (stereo unspecified)
cytotoxicity at 10 µM: 0.301%

COc1cccc(CN(C)C(C)c2nccs2)c1OCCn1ccnc1 (stereo unspecified)
cytotoxicity at 10 µM: -0.21%

CC(C)[C@@H]1CN(Cc2ccccc2C#N)C[C@H]1C(=O)O
cytotoxicity at 10 µM: 6.3%

Cc1ccc(-c2cc(-c3c(C)nn(CCO)c3C)c(C#N)c(N)n2)cc1
cytotoxicity at 10 µM: 15%

CCc1cnc(C)nc1NCc1nc(COC)no1
cytotoxicity at 10 µM: 3.24%

O=C1CNCC(C(=O)N2CC(Oc3ccccc3Cl)C2)N1 (stereo unspecified)
cytotoxicity at 10 µM: 10.9%

O=C1N(Cc2cccc(F)c2F)CCCC1(O)CNCc1ccccn1 (stereo unspecified)
cytotoxicity at 10 µM: -9.28%

Cc1cc(C(=O)N2C[C@@H](C(=O)O)[C@H](c3ccccc3C)C2)c(C)o1
cytotoxicity at 10 µM: 16.8%

O=C(O)c1coc(COc2cccc(F)c2)n1
cytotoxicity at 10 µM: 0.523%

Cc1nnc2n1CCN(C(=O)c1cc3cc(F)ccc3[nH]1)C2
cytotoxicity at 10 µM: 3.28%

Cc1ccc(OCCC(=O)N2CCCC(n3nc(C)nc3C)C2)cc1 (stereo unspecified)
cytotoxicity at 10 µM: -2.15%

CCc1csc(C2CCCN(C(=O)c3ccccn3)C2)n1 (stereo unspecified)
cytotoxicity at 10 µM: 1.36%

CCCn1nc2c(cc1=O)CN(Cc1nc(C)c(C)o1)CC2
cytotoxicity at 10 µM: -6.16%

O=C1COc2ccc(C(=O)NS(=O)(=O)c3ccccc3Cl)cc2N1
cytotoxicity at 10 µM: -7.03%

O=C1COc2ccc(C(=O)NS(=O)(=O)c3ccccc3F)cc2N1
cytotoxicity at 10 µM: -0.185%

O=C(CCCOc1ccccc1)N1CCCC1Cn1cccn1 (stereo unspecified)
cytotoxicity at 10 µM: -7.83%

COc1ccc(CN(Cc2nc(C)no2)C2CCCCC2)cc1OC
cytotoxicity at 10 µM: -0.0185%

NC(=O)c1cc(C2CCCN(CCCOc3ccc(F)cc3)C2)n[nH]1 (stereo unspecified)
cytotoxicity at 10 µM: -16.4%

CC(C)(C)c1cnc(CN2CCCCC2Cn2cccn2)o1 (stereo unspecified)
cytotoxicity at 10 µM: -7.85%

COc1ccc(OC)c(C(=O)N2CCCCC2Cn2cccn2)c1 (stereo unspecified)
cytotoxicity at 10 µM: -0.677%

Cc1noc(C)c1CN(C)CC(=O)N1CCc2sccc2C1
cytotoxicity at 10 µM: -19.4%

CC(=O)N1CCCN(C(=O)NCCNc2cnccn2)CC1
cytotoxicity at 10 µM: -2.28%

CCCS(=O)(=O)NC(C)C(=O)NCc1ccnc(N2CCCC2)c1 (stereo unspecified)
cytotoxicity at 10 µM: -13.6%

COc1ncccc1NC(=O)NC(C)c1nncn1C (stereo unspecified)
cytotoxicity at 10 µM: -18.8%

NC(=O)CN1CCCN(C(=O)Cc2ccc(F)c(Br)c2)CC1
cytotoxicity at 10 µM: 0.361%

CCc1nccn1C1CCCN(C(=O)Cc2ccc(OC)c(F)c2)C1 (stereo unspecified)
cytotoxicity at 10 µM: -3.59%

Cc1ccc(-c2nnc(CNCCn3cc(C)cn3)o2)cc1
cytotoxicity at 10 µM: -12.1%

CC(=O)Nc1nc(CN2CCOC(Cn3cc(C)cn3)C2)cs1 (stereo unspecified)
cytotoxicity at 10 µM: 11.3%

Cn1cnnc1C1CCCN(C(=O)Cc2ccc3c(c2)OCCO3)C1 (stereo unspecified)
cytotoxicity at 10 µM: 0.626%

O=C(c1cccc2c1OCO2)N1CCCC1Cn1cccn1 (stereo unspecified)
cytotoxicity at 10 µM: 3.46%

c1cc(NCc2ccncc2)nc(C2CCCN2)c1 (stereo unspecified)
cytotoxicity at 10 µM: -2.55%

O=C([C@@H]1CN(Cc2nccs2)C[C@H]2OCC[C@H]21)N1CCOCC1
cytotoxicity at 10 µM: -105%

Cc1nc(CN2CCOCC3(CCN(c4cccnc4)CC3)C2)cs1
cytotoxicity at 10 µM: -12.2%

COCC1c2c(cnn2CC2CCOCC2)CCN1Cc1ccoc1 (stereo unspecified)
cytotoxicity at 10 µM: -20%

CC1=N[C@@]2(CC[C@@H]3CNC[C@@H]32)C(=O)N1CC(C)C
cytotoxicity at 10 µM: 2.98%

CC(=O)N1CCN(Cc2ccccn2)CC2(CC(=O)N(C)C2)C1 (stereo unspecified)
cytotoxicity at 10 µM: 1.23%

O=C(Cc1ccccn1)N1CCC2(CC1)CC(Oc1ccccn1)CO2 (stereo unspecified)
cytotoxicity at 10 µM: -0.0273%

CN(C)S(=O)(=O)N1C[C@H](Oc2cccnc2)[C@H]2OCCC[C@H]21
cytotoxicity at 10 µM: 14.8%
